Experimental data as given in ChEMBL document CHEMBL1177802, “Novel semicarbazones based 2,5-disubstituted-1,3,4-oxadiazoles: one more step towards establishing four binding site pharmacophoric model hypothesis for anticonvulsant activity” (Bioorg Med Chem Lett, 2010).
Active and inactive are the calls of the source.

What was measured:
Mus musculus [1] = assay: Neurotoxicity in Swiss albino mouse at 300 mg/kg, ip after 4 hrs; format: toxicity, organism-based; set-up: dose 300 mg/kg, route intraperitoneal; details: in vivo
Method in brief: (§1)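 Acute neurotoxicity by rotorod test in mice given 30, 100 and 300 mg/kg ip, assessed 0.5 and 4.0 h after dosing. Reported as the minimal dose producing the effect in half or more of the animals. Absence of activity is judged at the 300 mg/kg maximum.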

Rattus norvegicus [2] = assay: Increase in GABA level in Wistar rat midbrain assessed per mg of tissue at 100 mg/kg, ip after 2 hrs; format: functional; details: route intraperitoneal
Method in brief: (§2)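 Rats given 100 mg/kg ip and killed by decapitation 2 h later. Midbrain, medulla oblongata and cerebellum are placed separately in ice-cold 80% ethanol and processed for GABA, expressed per 100 mg tissue. Reference drug clobazam is given at 30 mg/kg ip. Values are mean ± SEM of six rats.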

Mus musculus [3] = assay: Anticonvulsant activity against maximal electroshock-induced seizures in ip dosed Swiss albino mouse assessed as minimum effective dose after 0.5 hrs; format: functional; details: read-out: MED
Method in brief: (§3)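 Mice; compounds given ip at 30, 100 and 300 mg/kg and tested in the maximal electroshock seizure model at 0.5 and 4.0 h after dosing. Read-out is the minimal dose giving protection in half or more of the animals. Absence of activity is judged at the 300 mg/kg maximum.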

Mus musculus [4] = assay: Anticonvulsant activity against maximal electroshock-induced seizures in ip dosed Swiss albino mouse assessed as minimum effective dose after 4 hrs; format: functional; details: read-out: MED; method in brief: as §3
Mus musculus [5] = assay: Neurotoxicity in Swiss albino mouse at 300 mg/kg, ip after 0.5 hrs; format: toxicity, organism-based; set-up: dose 300 mg/kg, route intraperitoneal; details: in vivo; method in brief: as §1
Rattus norvegicus [6] = assay: Anticonvulsant activity against maximal electroshock-induced seizures in Wistar rat at 30 mg/kg, po after 0.5 hrs; format: functional, organism-based; set-up: dose 30 mg/kg
Method in brief: (§4)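 Rats dosed orally at 30 mg/kg; maximal electroshock protection scored at 0.25, 0.5, 1, 2 and 4 h. Result is given as the number of protected rats out of four.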

Rattus norvegicus [7] = assay: Increase in GABA level in Wistar rat medulla oblangata assessed per mg of tissue at 100 mg/kg, ip after 2 hrs; format: functional, Medulla oblongata; details: route intraperitoneal; method in brief: as §2
Rattus norvegicus [8] = assay: Increase in GABA level in Wistar rat cerebellum assessed per mg of tissue at 100 mg/kg, ip after 2 hrs; format: functional; details: route intraperitoneal; method in brief: as §2
Mus musculus [9] = assay: Anticonvulsant activity against subcutaneous pentylenetetrazole-induced seizures in ip dosed Swiss albino mouse assessed as minimum effective dose after 0.5 hrs; format: functional; details: read-out: MED
Method in brief: (§5)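 Mice; subcutaneous pentylenetetrazole seizure screen after ip dosing at 30, 100 and 300 mg/kg, read 0.5 and 4.0 h post-dose. Scored as the lowest dose protecting at least half of the animals. Absence of activity is judged at the 300 mg/kg maximum.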

Rattus norvegicus [10] = assay: Neurotoxicity in Wistar rat at 30 mg/kg, po after 4 hrs; format: toxicity, organism-based; set-up: dose 30 mg/kg, route oral; details: in vivo
Method in brief: (§6)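 Oral dosing in rats at 30 mg/kg, neurotoxicity (rotorod) scored at 0.25, 0.5, 1, 2 and 4 h post-administration. Counts are out of four rats per time point.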

Rattus norvegicus [11] = assay: Neurotoxicity in Wistar rat at 30 mg/kg, po after 1 hr; format: toxicity, organism-based; set-up: dose 30 mg/kg, route oral; details: in vivo; method in brief: as §6
Rattus norvegicus [12] = assay: Anticonvulsant activity against subcutaneous strychnine-induced seizures in ip dosed Wistar rat assessed as minimum effective dose after 4 hrs; format: functional; details: read-out: MED
Method in brief: (§7)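 Rats; subcutaneous strychnine-induced seizure model with compounds given intraperitoneally at 30, 100 and 300 mg/kg. Activity is checked at 0.5 h and 4.0 h and recorded as the minimal dose active in at least half of the animals. Absence of activity is judged at the 300 mg/kg maximum.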

Rattus norvegicus [13] = assay: Neurotoxicity in Wistar rat at 30 mg/kg, po after 0.5 hrs; format: toxicity, organism-based; set-up: dose 30 mg/kg, route oral; details: in vivo; method in brief: as §6
Rattus norvegicus [14] = assay: Anticonvulsant activity against maximal electroshock-induced seizures in Wistar rat at 30 mg/kg, po after 1 hr; format: functional, organism-based; set-up: dose 30 mg/kg; method in brief: as §4
Rattus norvegicus [15] = assay: Neurotoxicity in Wistar rat at 30 mg/kg, po after 2 hrs; format: toxicity, organism-based; set-up: dose 30 mg/kg, route oral; details: in vivo; method in brief: as §6
Rattus norvegicus [16] = assay: Anticonvulsant activity against subcutaneous strychnine-induced seizures in Wistar rat at 300 mg/kg, ip after 0.5 hrs; format: functional, organism-based; set-up: dose 300 mg/kg; method in brief: as §7
Mus musculus [17] = assay: Anticonvulsant activity against subcutaneous pentylenetetrazole-induced seizures in ip dosed Swiss albino mouse assessed as minimum effective dose after 4 hrs; format: functional; details: read-out: MED; method in brief: as §5
Rattus norvegicus [18] = assay: Anticonvulsant activity against maximal electroshock-induced seizures in Wistar rat at 30 mg/kg, po after 0.25 hrs; format: functional, organism-based; set-up: dose 30 mg/kg; method in brief: as §4
Rattus norvegicus [19] = assay: Anticonvulsant activity against maximal electroshock-induced seizures in Wistar rat at 30 mg/kg, po after 2 hrs; format: functional, organism-based; set-up: dose 30 mg/kg; method in brief: as §4
Rattus norvegicus [20] = assay: Neurotoxicity in Wistar rat at 30 mg/kg, po after 0.25 hrs; format: toxicity, organism-based; set-up: dose 30 mg/kg, route oral; details: in vivo; method in brief: as §6
Mus musculus [21] = assay: Anticonvulsant activity against subcutaneous pentylenetetrazole-induced seizures in Swiss albino mouse at 300 mg/kg, ip after 0.5 hrs; format: functional, organism-based; set-up: dose 300 mg/kg; method in brief: as §5
Rattus norvegicus [22] = assay: Increase in GABA level in Wistar rat medulla oblangata assessed per mg of tissue at 30 mg/kg, ip after 2 hrs; format: functional, Medulla oblongata; details: route intraperitoneal
Method in brief: (§8)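 Rats dosed ip, killed by decapitation 2 h after dosing. Midbrain, medulla oblongata and cerebellum were each placed separately in ice-cold 80% ethanol and processed for GABA by a previously reported method. GABA was expressed per 100 mg tissue. Values are the mean ± SEM of six rats, compared with an untreated control group.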

Rattus norvegicus [23] = assay: Increase in GABA level in Wistar rat midbrain assessed per mg of tissue at 30 mg/kg, ip after 2 hrs; format: functional; details: route intraperitoneal
Rattus norvegicus [24] = assay: Increase in GABA level in Wistar rat cerebellum assessed per mg of tissue at 30 mg/kg, ip after 2 hrs; format: functional; details: route intraperitoneal; method in brief: as §8
Mus musculus [25] = assay: Anticonvulsant activity against subcutaneous pentylenetetrazole-induced seizures in Swiss albino mouse at 300 mg/kg, ip after 4 hrs; format: functional, organism-based; set-up: dose 300 mg/kg; method in brief: as §5
Mus musculus [26] = assay: Neurotoxicity in ip dosed Swiss albino mouse assessed as minimum dose required to cause toxicity after 0.5 hrs; format: organism-based; details: in vivo; method in brief: as §1
Rattus norvegicus [27] = assay: Anticonvulsant activity against subcutaneous strychnine-induced seizures in ip dosed Wistar rat assessed as minimum effective dose after 0.5 hrs; format: functional; details: read-out: MED
Method in brief: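 Rats given 30, 100 or 300 mg/kg ip and challenged with subcutaneous strychnine. Protection was read at 0.5 and 4.0 h after dosing. The value is the minimal dose that gave activity in half or more of the animals; no activity at 300 mg/kg was the highest-dose cut-off.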

Mus musculus [28] = assay: Neurotoxicity in ip dosed Swiss albino mouse assessed as minimum dose required to cause toxicity after 4 hrs; format: organism-based; details: in vivo; method in brief: as §1

Row | Compound | Activity (Mus musculus [1]) | Activity (Rattus norvegicus [2]) [µg] | minimal effective dose (Mus musculus [3]) [mg/kg] | minimal effective dose (Mus musculus [4]) [mg/kg] | Activity (Mus musculus [5]) | Activity (Rattus norvegicus [6]) | Activity (Rattus norvegicus [7]) [µg] | Activity (Rattus norvegicus [8]) [µg] | Activity (Rattus norvegicus [10]) | Activity (Rattus norvegicus [11]) | minimal effective dose (Rattus norvegicus [12]) [mg/kg] | Activity (Rattus norvegicus [13]) | Activity (Rattus norvegicus [14]) | Activity (Rattus norvegicus [15]) | MED (Rattus norvegicus [16]) | minimal effective dose (Mus musculus [17]) [mg/kg] | Activity (Rattus norvegicus [18]) | Activity (Rattus norvegicus [19]) | Activity (Rattus norvegicus [20]) | MED (Mus musculus [21]) | further results
1 | O=C(N/N=C(/c1ccccc1)c1ccc([N+](=O)[O-])cc1)Nc1nnc(COc2ccc3ccccc3c2)o1 | Non-toxic | 67.72 | 100 | 300 | Non-toxic | inactive | 46.62 | 29.75 | Non-toxic | Non-toxic | 300 | Non-toxic | inactive | Non-toxic | inactive | 300 | inactive | inactive | Non-toxic |  | minimal effective dose (Mus musculus [9]): 100 mg/kg
2 | C/C(=N/NC(=O)Nc1nnc(COc2ccc3ccccc3c2)o1)c1ccc([N+](=O)[O-])cc1 | Non-toxic | 45.5 | 100 | 300 | Non-toxic |  | 40.42 | 27.56 | Non-toxic | Non-toxic | 300 | Non-toxic | inactive |  | inactive | 300 | inactive | inactive | Non-toxic | inactive | 
3 | CN1C(=O)CC(=O)N(c2ccccc2)c2cc(Cl)ccc21 [CLOBAZAM] |  |  |  |  |  |  |  |  |  |  |  |  |  |  |  |  |  |  |  |  | Activity (Rattus norvegicus [22]): 47.53 µg; Activity (Rattus norvegicus [23]): 69.51 µg; Activity (Rattus norvegicus [24]): 35.44 µg
4 | O=C(N/N=C\c1ccc(O)cc1)Nc1nnc(COc2ccc3ccccc3c2)o1 |  | 53.77 | 100 | 300 |  | inactive | 35.48 | 28.53 |  | Non-toxic | 300 | Non-toxic |  | Non-toxic |  |  | inactive | inactive | Non-toxic | inactive | MED (Mus musculus [25]): inactive; Activity (Mus musculus [26]): 100 mg/kg; minimal effective dose (Rattus norvegicus [27]): 100 mg/kg; Activity (Mus musculus [28]): 100 mg/kg
